Experimental data published in ChEMBL document CHEMBL4257503, “N-Acetyl-3-aminopyrazoles block the non-canonical NF-kB cascade by selectively inhibiting NIK” (Medchemcomm, 2018).
In brackets after ≈: the same amount, converted by molar mass. Activity calls are given as the source filed them. No cut-off for these calls is given here.

Key:
[1] = biological target: T1, Inhibitor of nuclear factor kappa-B kinase subunit beta (Homo sapiens, UniProt O14920); test: Inhibition of recombinant human full-length N-terminal GST-fused/His6-tagged IKKbeta (M1 to S756 residues) expressed in Sf9 insect cells using ERLLDDRHDSGLDSMKDEE peptide as substrate measured after 60 mins by ADP-Glo kinase assay
T1 sequence (O14920 whole entry): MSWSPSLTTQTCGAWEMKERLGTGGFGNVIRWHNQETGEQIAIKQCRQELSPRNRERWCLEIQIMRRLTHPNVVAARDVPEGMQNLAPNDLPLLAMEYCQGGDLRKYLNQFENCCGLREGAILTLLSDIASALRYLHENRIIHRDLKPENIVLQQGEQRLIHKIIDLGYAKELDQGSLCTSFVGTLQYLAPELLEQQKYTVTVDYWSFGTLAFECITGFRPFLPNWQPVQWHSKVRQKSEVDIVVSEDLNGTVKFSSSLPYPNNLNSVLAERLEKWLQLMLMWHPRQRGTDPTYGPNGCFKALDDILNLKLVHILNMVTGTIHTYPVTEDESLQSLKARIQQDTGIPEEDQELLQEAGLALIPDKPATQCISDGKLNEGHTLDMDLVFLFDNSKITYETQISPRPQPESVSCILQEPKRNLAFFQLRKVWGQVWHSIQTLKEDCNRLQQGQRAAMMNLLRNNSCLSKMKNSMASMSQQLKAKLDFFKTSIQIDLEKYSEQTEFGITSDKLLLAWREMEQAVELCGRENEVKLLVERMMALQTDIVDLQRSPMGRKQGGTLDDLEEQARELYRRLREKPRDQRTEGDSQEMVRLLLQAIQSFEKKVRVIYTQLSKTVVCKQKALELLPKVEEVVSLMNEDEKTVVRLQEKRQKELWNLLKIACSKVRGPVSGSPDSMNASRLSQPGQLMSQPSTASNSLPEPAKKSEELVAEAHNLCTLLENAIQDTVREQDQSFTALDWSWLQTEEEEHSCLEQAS

[2] = biological target: Mitogen-activated protein kinase kinase kinase 8 (Homo sapiens, UniProt P41279); test: Inhibition of COT (unknown origin)
[3] = biological target: Dual specificity tyrosine-phosphorylation-regulated kinase 1A (Homo sapiens, UniProt Q13627); test: Inhibition of DYRK1A (unknown origin)
[4] = biological target: Tyrosine-protein kinase JAK1 (Homo sapiens, UniProt P23458); test: Inhibition of JAK1 (unknown origin)
[5] = biological target: Casein kinase I isoform alpha (Homo sapiens, UniProt P48729); test: Inhibition of CK1-alpha1 (unknown origin)
Ephrin type-A receptor 6 = Ephrin type-A receptor 6 (Homo sapiens, UniProt Q9UF33); test: Inhibition of EPHA6 (unknown origin)
[6] = biological target: Tyrosine-protein kinase SYK (Homo sapiens, UniProt P43405); test: Inhibition of SYK (unknown origin)
[7] = Kinetic solubility in phosphate buffered saline at pH 7.4 measured after 60 mins; assay type: physicochemical; conditions: read-out: Kinetic_solubility
[8] = biological target: Mitogen-activated protein kinase kinase kinase 14 (Homo sapiens, UniProt Q99558); test: Inhibition of recombinant human full-length N-terminal GST-fused/His6-tagged NIK (M1 to P947 residues) expressed in Sf9 insect cells using AKDVDQGSLCTSFVGTLQY peptide as substrate measured after 60 mins by ADP-Glo kinase assay
[9] = biological target: Serine/threonine-protein kinase PLK1 (Homo sapiens, UniProt P53350); test: Inhibition of PLK1 (unknown origin)
[10] = biological target: Serine/threonine-protein kinase 4 (Homo sapiens, UniProt Q13043); test: Inhibition of MST1 (unknown origin)
Insulin receptor = Insulin receptor (Homo sapiens, UniProt P06213); test: Inhibition of INSR (unknown origin)
[11] = biological target: Serine/threonine-protein kinase mTOR (Homo sapiens, UniProt P42345); test: Inhibition of mTOR (unknown origin)
[12] = biological target: Serine/threonine-protein kinase B-raf (Homo sapiens, UniProt P15056); test: Inhibition of wild-type B-RAF (unknown origin)
[13] = test system: Mitogen-activated protein kinase kinase kinase 14 (Homo sapiens), Q99558 [S549D]; test: Inhibition of human NIK kinase domain S549D mutant
[14] = biological target: T2, Inhibitor of nuclear factor kappa-B kinase subunit alpha (Homo sapiens, UniProt O15111); test: Inhibition of recombinant full length human His-tagged IKKalpha expressed in baculovirus expression system using ERLLDDRHDSGLDSMKDEE peptide as substrate measured after 60 mins by ADP-Glo kinase assay
T2 sequence (O15111 whole entry): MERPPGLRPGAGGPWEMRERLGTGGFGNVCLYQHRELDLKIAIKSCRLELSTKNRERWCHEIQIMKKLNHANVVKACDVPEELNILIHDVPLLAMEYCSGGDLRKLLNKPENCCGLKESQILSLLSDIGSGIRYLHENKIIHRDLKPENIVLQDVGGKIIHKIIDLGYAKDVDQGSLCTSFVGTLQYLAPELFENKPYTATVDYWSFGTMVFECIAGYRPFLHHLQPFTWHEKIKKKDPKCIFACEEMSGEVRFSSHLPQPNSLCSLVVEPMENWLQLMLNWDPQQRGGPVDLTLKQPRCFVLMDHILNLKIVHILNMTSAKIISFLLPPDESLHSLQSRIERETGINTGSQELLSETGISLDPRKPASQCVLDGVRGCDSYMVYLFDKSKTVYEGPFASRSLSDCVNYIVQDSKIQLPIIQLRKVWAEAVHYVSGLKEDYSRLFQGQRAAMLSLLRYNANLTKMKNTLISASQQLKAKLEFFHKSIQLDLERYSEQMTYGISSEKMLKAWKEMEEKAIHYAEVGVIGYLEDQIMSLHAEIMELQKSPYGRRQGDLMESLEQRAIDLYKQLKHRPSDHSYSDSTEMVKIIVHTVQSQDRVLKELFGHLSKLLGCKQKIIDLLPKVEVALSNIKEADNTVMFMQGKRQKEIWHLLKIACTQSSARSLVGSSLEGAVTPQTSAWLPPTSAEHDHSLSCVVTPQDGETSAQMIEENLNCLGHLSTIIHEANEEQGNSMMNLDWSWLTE
How it was run: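 Recombinant human IKKα, peptide substrate 100 µM, enzyme 8 ng/µL, ATP 1 µM in Tris-HCl pH 7.5 buffer with MgCl2, MnCl2, DTT, Na3VO4, BSA; 25°C, 60 min; ADP-Glo luminescence. Ten concentrations 0.005–100 µM; IC50 by nonlinear regression; means ± SD of three independent experiments.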

[15] = biological target: Serine/threonine-protein kinase tousled-like 1 (Homo sapiens, UniProt Q9UKI8); test: Inhibition of TLK1 (unknown origin)
[16] = biological target: Mitogen-activated protein kinase kinase kinase 11 (Homo sapiens, UniProt Q16584); test: Inhibition of MAP3K11 (unknown origin)
[17] = biological target: Serine/threonine-protein kinase Chk2 (Homo sapiens, UniProt O96017); test: Inhibition of CHK2 (unknown origin)

Sequence of Serine/threonine-protein kinase 4 (Q13043 whole entry): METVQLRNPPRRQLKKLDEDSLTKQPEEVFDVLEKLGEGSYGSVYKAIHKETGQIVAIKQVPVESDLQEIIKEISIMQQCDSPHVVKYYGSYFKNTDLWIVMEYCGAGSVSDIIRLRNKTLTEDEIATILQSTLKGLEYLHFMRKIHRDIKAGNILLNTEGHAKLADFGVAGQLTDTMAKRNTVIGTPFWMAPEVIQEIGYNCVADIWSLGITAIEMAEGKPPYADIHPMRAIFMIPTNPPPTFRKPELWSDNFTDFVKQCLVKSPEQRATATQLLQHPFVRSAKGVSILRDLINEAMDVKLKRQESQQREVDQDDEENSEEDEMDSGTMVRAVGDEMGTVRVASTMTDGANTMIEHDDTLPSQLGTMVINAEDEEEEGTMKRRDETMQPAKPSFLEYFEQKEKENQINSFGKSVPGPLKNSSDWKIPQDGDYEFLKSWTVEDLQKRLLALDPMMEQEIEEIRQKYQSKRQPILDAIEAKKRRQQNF
Sequence of Mitogen-activated protein kinase kinase kinase 8 (P41279 whole entry): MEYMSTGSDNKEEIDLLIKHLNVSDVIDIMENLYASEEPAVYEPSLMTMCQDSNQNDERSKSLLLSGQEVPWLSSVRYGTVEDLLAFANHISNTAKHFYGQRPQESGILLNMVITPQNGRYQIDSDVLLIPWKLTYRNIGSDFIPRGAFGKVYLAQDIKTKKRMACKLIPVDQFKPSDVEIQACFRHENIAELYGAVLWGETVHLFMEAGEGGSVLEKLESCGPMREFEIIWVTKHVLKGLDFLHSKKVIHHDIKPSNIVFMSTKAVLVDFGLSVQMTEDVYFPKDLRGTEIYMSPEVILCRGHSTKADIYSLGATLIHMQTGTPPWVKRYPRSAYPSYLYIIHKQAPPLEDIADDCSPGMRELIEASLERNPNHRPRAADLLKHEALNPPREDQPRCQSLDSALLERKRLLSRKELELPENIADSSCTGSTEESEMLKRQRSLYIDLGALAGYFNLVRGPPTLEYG
Sequence of Mitogen-activated protein kinase kinase kinase 14 (Homo sapiens), Q99558 [S549D] (Q99558 whole entry S549D, the tested form may be a part): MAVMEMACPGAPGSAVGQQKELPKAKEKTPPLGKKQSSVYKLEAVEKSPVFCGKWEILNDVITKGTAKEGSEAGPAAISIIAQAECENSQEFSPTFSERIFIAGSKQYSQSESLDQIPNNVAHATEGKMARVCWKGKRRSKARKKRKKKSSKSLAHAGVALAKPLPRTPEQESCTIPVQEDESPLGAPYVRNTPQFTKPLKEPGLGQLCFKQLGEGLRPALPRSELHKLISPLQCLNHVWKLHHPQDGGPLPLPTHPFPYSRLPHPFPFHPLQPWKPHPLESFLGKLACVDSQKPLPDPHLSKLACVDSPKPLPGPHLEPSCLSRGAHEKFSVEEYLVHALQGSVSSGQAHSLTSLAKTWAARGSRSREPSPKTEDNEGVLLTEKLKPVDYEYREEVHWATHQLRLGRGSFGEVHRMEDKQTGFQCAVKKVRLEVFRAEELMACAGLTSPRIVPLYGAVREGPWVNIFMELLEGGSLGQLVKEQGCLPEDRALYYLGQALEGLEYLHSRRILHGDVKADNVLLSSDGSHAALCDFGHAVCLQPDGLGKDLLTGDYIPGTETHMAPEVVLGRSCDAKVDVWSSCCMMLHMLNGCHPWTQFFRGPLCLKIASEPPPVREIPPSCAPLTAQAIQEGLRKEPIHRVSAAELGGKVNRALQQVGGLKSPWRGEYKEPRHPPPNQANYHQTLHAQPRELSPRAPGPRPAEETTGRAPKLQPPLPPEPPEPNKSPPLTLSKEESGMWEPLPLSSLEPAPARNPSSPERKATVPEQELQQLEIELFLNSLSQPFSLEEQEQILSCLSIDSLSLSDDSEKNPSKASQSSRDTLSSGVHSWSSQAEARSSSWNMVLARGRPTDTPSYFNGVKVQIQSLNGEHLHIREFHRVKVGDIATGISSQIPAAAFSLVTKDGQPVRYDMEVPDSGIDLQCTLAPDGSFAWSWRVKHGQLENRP
Sequence of Insulin receptor (P06213 28-758 limits assumed): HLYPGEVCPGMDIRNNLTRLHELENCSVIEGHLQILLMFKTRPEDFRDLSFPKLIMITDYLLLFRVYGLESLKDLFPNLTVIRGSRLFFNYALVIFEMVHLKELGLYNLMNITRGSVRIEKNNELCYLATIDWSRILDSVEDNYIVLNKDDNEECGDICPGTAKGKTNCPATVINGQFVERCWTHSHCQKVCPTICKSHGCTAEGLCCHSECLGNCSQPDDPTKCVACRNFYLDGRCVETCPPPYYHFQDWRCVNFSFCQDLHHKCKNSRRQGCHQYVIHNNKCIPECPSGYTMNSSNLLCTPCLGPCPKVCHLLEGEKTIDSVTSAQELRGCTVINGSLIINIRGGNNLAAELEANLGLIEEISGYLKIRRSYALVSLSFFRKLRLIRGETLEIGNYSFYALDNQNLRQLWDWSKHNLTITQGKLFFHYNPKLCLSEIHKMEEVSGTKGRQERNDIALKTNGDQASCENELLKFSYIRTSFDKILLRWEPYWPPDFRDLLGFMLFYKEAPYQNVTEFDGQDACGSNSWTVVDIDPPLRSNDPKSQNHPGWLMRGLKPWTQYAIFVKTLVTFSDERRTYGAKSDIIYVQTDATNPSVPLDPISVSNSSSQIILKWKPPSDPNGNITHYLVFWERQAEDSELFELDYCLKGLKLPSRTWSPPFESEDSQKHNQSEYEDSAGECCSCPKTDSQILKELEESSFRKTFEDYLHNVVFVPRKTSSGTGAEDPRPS
Sequence of Insulin receptor (P06213 763-1382 limits assumed): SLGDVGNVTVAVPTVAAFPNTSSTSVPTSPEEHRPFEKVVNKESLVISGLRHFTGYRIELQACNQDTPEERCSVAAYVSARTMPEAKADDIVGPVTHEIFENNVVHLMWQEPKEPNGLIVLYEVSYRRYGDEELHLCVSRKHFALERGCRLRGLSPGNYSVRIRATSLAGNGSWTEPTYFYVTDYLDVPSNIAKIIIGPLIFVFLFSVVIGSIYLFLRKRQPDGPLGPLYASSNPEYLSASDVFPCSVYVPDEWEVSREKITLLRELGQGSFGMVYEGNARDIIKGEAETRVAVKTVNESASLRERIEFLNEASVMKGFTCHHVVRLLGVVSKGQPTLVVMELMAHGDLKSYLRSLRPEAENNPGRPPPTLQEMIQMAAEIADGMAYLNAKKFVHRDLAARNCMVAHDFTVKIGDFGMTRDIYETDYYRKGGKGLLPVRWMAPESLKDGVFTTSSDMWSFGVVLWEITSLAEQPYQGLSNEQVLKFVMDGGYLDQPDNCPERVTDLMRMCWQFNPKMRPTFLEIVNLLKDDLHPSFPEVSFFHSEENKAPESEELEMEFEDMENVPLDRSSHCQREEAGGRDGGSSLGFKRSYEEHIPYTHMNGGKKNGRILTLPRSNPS
Sequence of Serine/threonine-protein kinase PLK1 (P53350 whole entry): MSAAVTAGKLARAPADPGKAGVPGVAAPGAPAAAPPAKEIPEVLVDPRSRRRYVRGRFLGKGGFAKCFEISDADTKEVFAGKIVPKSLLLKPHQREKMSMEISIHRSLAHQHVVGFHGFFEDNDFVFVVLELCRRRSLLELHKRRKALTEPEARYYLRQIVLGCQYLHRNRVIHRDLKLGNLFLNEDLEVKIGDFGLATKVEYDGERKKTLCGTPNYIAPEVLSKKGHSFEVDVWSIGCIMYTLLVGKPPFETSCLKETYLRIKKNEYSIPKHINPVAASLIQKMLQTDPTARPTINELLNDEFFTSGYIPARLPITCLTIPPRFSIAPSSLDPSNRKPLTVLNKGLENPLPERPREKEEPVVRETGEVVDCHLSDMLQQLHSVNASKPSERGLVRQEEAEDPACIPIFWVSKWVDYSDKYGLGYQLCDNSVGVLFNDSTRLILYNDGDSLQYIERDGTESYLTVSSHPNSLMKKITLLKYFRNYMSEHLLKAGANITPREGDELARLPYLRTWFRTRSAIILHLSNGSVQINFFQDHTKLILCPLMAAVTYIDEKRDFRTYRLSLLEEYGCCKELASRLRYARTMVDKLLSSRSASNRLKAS
Sequence of Mitogen-activated protein kinase kinase kinase 11 (Q16584 whole entry): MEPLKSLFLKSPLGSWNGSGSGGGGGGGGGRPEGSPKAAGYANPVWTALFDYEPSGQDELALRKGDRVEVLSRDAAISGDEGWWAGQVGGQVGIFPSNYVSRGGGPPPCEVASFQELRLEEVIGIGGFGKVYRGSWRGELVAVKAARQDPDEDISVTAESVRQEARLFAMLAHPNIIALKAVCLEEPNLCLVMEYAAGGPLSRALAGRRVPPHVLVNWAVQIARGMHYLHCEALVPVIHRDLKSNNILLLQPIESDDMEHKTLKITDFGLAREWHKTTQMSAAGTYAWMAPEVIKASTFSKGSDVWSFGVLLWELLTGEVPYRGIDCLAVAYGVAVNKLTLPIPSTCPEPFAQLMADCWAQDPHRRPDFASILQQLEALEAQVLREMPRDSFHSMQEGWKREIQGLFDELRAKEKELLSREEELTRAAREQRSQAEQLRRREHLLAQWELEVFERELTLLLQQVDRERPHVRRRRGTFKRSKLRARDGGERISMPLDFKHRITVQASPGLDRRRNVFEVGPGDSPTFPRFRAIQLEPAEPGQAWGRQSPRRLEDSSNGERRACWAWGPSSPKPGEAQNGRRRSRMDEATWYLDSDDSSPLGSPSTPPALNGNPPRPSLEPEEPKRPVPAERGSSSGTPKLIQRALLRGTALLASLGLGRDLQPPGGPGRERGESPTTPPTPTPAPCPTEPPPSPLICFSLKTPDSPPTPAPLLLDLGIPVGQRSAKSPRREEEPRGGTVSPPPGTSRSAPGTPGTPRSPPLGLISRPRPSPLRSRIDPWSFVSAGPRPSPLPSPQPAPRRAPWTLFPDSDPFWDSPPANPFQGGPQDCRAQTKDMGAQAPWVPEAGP
Sequence of Mitogen-activated protein kinase kinase kinase 14 (Q99558 whole entry, the tested form may be a part): as the sequence (Q99558 whole entry S549D, the tested form may be a part) above, with D549S counted along it

Structure (SMILES): CC(=O)n1nc(C)c(-c2ccc(Cl)c(Cl)c2)c1N
- IC50 [1]: > 100 µM
- IC50 [2]: > 100 µM
- IC50 [3]: > 100 µM
- IC50 [4]: > 100 µM
- IC50 [5]: > 100 µM
- IC50 (Ephrin type-A receptor 6): > 100 µM
- IC50 [6]: > 100 µM
- solubility kinetic at 1 h [7]: 12 µM (≈ 3.41 µg/mL)
- IC50 [8]: 8.4 µM
- IC50 [9]: > 100 µM
- IC50 [10]: > 100 µM
- IC50 (Insulin receptor): > 100 µM
- IC50 [11]: > 100 µM
- IC50 [12]: > 100 µM
- inhibition [13]: inactive
- IC50 [14]: > 100 µM
- IC50 [15]: > 100 µM
- IC50 [16]: > 100 µM
- IC50 [17]: > 100 µM
